These results are taken from paper PMC4902112 (Biochemistry, 2009).

Assay [1] concerns the target T1, human tear lipocalin (TL) (Homo sapiens, UniProt P31025, W35Y). As to the kind of experiment: DAUDA fluorescence displacement. The assay is classed as binding.
Assay [2] addresses human tear lipocalin (TL) (Homo sapiens, UniProt P31025, G121W/W35Y). In words: Trp fluorescence titration, one-site fit. The format is binding. Summed up: (§1)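 Recombinant human TL single-Trp mutants: native Trp replaced by Tyr, one site changed to Trp. Expressed in E. coli BL21(DE3); purified by gel filtration and DEAE chromatography. About 14 μM protein in 10 mM sodium phosphate, pH 7.3, at room temperature, titrated with palmitic acid or its spin-labeled analogue. 2 min equilibration per addition. Excitation 295 nm, emission read at λmax. One-site fit gave apparent Kd and stoichiometry.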

Assay [3] has as its target human tear lipocalin (TL) (Homo sapiens, UniProt P31025, L86W/W35Y). In words: Trp fluorescence titration, one-site fit. The assay is classed as binding. In outline:
as §1

Assay [4] addresses human tear lipocalin (TL) (Homo sapiens, UniProt P31025, M40W/W35Y). In words: Trp fluorescence titration, one-site fit. The assay is classed as binding. Summed up:
as §1

Assay [5] has as its target human tear lipocalin (TL) (Homo sapiens, UniProt P31025, C119W/W35Y). As to the kind of experiment: Trp fluorescence titration, one-site fit. The format is binding. In outline:
as §1

Assay [6] addresses human tear lipocalin (TL) (Homo sapiens, UniProt P31025, W35Y/Y115W). As to the kind of experiment: Trp fluorescence titration, one-site fit. The assay is classed as binding. Summed up: as §1
Assay [7] has as its target human tear lipocalin (TL) (Homo sapiens, UniProt P31025, L123W/W35Y). In words: Trp fluorescence titration, one-site fit. The assay is classed as binding. Summed up:
as §1

The target of assay [8] is human tear lipocalin (TL) (Homo sapiens, UniProt P31025, I106W/W35Y). In words: Trp fluorescence titration, one-site fit. The assay is classed as binding. In outline:
as §1

The target in assay [9] is human tear lipocalin (TL) (Homo sapiens, UniProt P31025, T55W/W35Y). As to the kind of experiment: Trp fluorescence titration, one-site fit. The format is binding. In outline: as §1
human tear lipocalin (TL) (Homo sapiens, UniProt P31025, T55W/W35Y), sequence (P31025 19-176 W35Y/T55W): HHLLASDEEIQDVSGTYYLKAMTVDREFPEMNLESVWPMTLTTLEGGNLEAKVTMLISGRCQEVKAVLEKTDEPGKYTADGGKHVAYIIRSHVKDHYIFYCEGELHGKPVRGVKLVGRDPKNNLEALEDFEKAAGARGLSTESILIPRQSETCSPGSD
Assay [10] has as its target human tear lipocalin (TL) (Homo sapiens, UniProt P31025, L67W/W35Y). As to the kind of experiment: Trp fluorescence titration, one-site fit. The assay is classed as binding. Summed up: as §1
The target of assay [11] is human tear lipocalin (TL) (Homo sapiens, UniProt P31025, I75W/W35Y). As to the kind of experiment: Trp fluorescence titration, one-site fit. The assay is classed as binding. In outline: as §1
human tear lipocalin (TL) (Homo sapiens, UniProt P31025, I75W/W35Y), sequence (P31025 19-176 W35Y/I75W): as the sequence (P31025 19-176 W35Y/T55W) above, with W37T, I57W counted along it
Assay [12] has as its target T1, human tear lipocalin (TL). In words: fluorescence enhancement and blue shift on binding. The conditions noted are these: TL 4 μM, DAUDA 2 μM, 10 mM sodium phosphate, pH 7.3; fluorescent probe.

SMILES strings stand for the structures.

T1 sequence (P31025 19-176 W35Y): as the sequence (P31025 19-176 W35Y/T55W) above, with W37T counted along it
human tear lipocalin (TL) (Homo sapiens, UniProt P31025, W35Y/Y115W), sequence (P31025 19-176 W35Y/Y115W): as the sequence (P31025 19-176 W35Y/T55W) above, with W37T, Y97W counted along it
human tear lipocalin (TL) (Homo sapiens, UniProt P31025, M40W/W35Y), sequence (P31025 19-176 W35Y/M40W): as the sequence (P31025 19-176 W35Y/T55W) above, with M22W, W37T counted along it
human tear lipocalin (TL) (Homo sapiens, UniProt P31025, G121W/W35Y), sequence (P31025 19-176 W35Y/G121W): as the sequence (P31025 19-176 W35Y/T55W) above, with W37T, G103W counted along it
human tear lipocalin (TL) (Homo sapiens, UniProt P31025, L67W/W35Y), sequence (P31025 19-176 W35Y/L67W): as the sequence (P31025 19-176 W35Y/T55W) above, with W37T, L49W counted along it
human tear lipocalin (TL) (Homo sapiens, UniProt P31025, L86W/W35Y), sequence (P31025 19-176 W35Y/L86W): as the sequence (P31025 19-176 W35Y/T55W) above, with W37T, L68W counted along it
human tear lipocalin (TL) (Homo sapiens, UniProt P31025, I106W/W35Y), sequence (P31025 19-176 W35Y/I106W): as the sequence (P31025 19-176 W35Y/T55W) above, with W37T, I88W counted along it
human tear lipocalin (TL) (Homo sapiens, UniProt P31025, L123W/W35Y), sequence (P31025 19-176 W35Y/L123W): as the sequence (P31025 19-176 W35Y/T55W) above, with W37T, L105W counted along it
human tear lipocalin (TL) (Homo sapiens, UniProt P31025, C119W/W35Y), sequence (P31025 19-176 W35Y/C119W): as the sequence (P31025 19-176 W35Y/T55W) above, with W37T, C101W counted along it

Regarding `CCCCCCCCCCCC(=O)O` [LA], the IC50 in [1] stood at 12600 nM.
As for `CCCCCCCCCCCCCCCC(=O)O` [PA], the Kd in [2] came to 300 ± 100 nM; in [3] it was 300 ± 100 nM; in assay [4] it was 900 ± 200 nM; in assay [5], 2800 ± 500 nM; in [6], 400 ± 100 nM; in [7], 500 ± 100 nM. In addition, the dissociation constant (Kd) was 500 ± 200 nM in assay [8], 5800 ± 600 nM in assay [9], 2300 ± 200 nM in assay [10] and 500 ± 100 nM in [11]. In addition, the IC50 in assay [1] is 2300 nM.
Turning to `CN(C)c1cccc2c(S(=O)(=O)NCCCCCCCCCCC(=O)O)cccc12` [DAUDA, 11-((5-dimethylaminonaphthalene-1-sulfonyl)amino)undecanoic acid], the “fluorescence enhancement and blue shift on binding” value in assay [12] was “DAUDA increases significantly and exhibits a blue shift ... when bound to TL”.

One may read the IC50 as the concentration that inhibits the measured activity by half. A lower IC50 goes with greater potency in that assay. One may read the Kd as the concentration at which binding is half-saturated. A low value points to higher affinity.
